RBBP9 inh: inhibitors of human serine hydrolase RBBP9. O75884. recombinant RBBP9, FP-Rh probe fluorescence polarization. inhibition, % at 7.94 µM. 220,000 compounds, 0.2% hits. AID 1515;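 active = inhibition above the campaign mean of all tested compounds plus 3 SD, cut at about 14% in these data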;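 note: plate controls were DMSO wells with RBBP9 for no effect and wells lacking RBBP9 protein for full effect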
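Test system – recombinant human RBBP9 · Input – RBBP9 2.5 µM in dispensing solution, pre-mixing · Medium – Tris buffer pH 8.0, NaCl, Pluronic · Schedule – preincubation 30 min plus labeling 45 min at 25 °C · Measured by – fluorescence polarization · Measure – % inhibition · Controls – DMSO and no-protein wells · Replicates – one well per compound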
PRMT1 FP inh: PRMT1 (human) inhibition, primary screen; Q99873; recombinant PRMT1, activity-based probe fluorescence polarization; inhibition, % at 2.79 µM; 370,000 compounds, 1.3% hits; AID 652257;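 active = inhibition above about 21% made by adding two undisclosed values, limit read from the data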
SIAE primary: human SIAE inhibition, primary screen; AID 1053197; inhibition, % at 9.66 µM; Q9HAT2; SIAE FP-Rh probe binding, fluorescence polarization; 370,000 compounds, 0.69% hits;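 active = inhibition above a cutoff: mean of compounds within the control limits plus 3 SD of those, cut at about 17% in these data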;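 note: 0% = plate median of compound wells and 100% = probe without SIAE protein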
GSTO1 inh: counter-screen for RBBP9 inhibitors: inhibitors of human GSTO1; P78417; recombinant GSTO1, activity-based probe fluorescence polarization; inhibition, % at 5.96 µM; 300,000 compounds, 1.1% hits; AID 1974;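 active = inhibition above the campaign mean inhibition plus 3 SD, cut at about 35% in these data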;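 note: 0% = GSTO1-1 with DMSO and 100% = wells lacking GSTO1-1 enzyme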
PAD4 FP inh: blocks human protein arginine deiminase 4 | Q9UM07 | recombinant PAD4, RCA probe fluorescence polarization | inhibition, % at 6.36 µM | 330,000 compounds, 0.41% hits;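 active = percent inhibition above a cutoff equal to the mean of all tested compounds plus 3 SD, cut at about 15% in these data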;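 note: 0% = PAD4 with RCA probe and DMSO and 100% = probe without PAD4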
Target sequence (Q9UM07 whole entry, looked up): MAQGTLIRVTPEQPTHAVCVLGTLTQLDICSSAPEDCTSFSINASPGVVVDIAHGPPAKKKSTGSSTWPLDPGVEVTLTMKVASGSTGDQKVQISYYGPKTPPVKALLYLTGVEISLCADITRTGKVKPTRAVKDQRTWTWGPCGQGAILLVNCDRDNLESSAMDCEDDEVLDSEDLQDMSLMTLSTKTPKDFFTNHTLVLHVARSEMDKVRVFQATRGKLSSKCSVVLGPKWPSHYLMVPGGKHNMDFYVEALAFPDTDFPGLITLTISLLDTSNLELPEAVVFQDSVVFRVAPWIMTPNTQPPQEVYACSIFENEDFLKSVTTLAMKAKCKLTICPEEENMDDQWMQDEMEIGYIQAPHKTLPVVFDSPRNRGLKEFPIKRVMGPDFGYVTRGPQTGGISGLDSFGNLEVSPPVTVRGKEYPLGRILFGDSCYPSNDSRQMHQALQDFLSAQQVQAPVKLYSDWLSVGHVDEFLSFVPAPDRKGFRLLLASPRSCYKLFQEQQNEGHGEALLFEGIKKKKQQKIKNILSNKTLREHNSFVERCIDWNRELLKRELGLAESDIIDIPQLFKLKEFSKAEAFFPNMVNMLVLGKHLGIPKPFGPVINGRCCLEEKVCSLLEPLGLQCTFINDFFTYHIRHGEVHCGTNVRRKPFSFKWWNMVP
PRMT1 confirm: PRMT1 (human) inhibition, FP confirmation | shares compounds with PRMT1 FP inh | inhibition, % at 2.79 µM | 3,300 compounds, 42% hits | recombinant His-PRMT1, activity-based probe fluorescence polarization;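 active = mean inhibition across replicates above the hit cutoff derived for the earlier primary screen, cut at about 22% in these data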
* marks the source's active call; other numbers are inactive results; x = no result shown. The list is not random: actives were taken first. Their share in the collection is about 2.7%.

SMILES	RBBP9 inh	PRMT1 FP inh	SIAE primary	GSTO1 inh	PAD4 FP inh	PRMT1 confirm
Cc1ccc(-c2csc(NC(=O)CSc3nc(C)cc(=O)[nH]3)n2)cc1	-7.1	19.5	-32.9	-6.3	11.7	x
O=C1CCC(=O)N1c1ccc(S(=O)(=O)N2CCCC2)cc1	-1.6	-2.2	0.1	-8.3	1.6	x
Cc1c(O)nc(SCC(=O)Nc2cccc(C(F)(F)F)c2)n(-c2ccccc2)c1=O	x	94.8*	2.6	x	x	75.1*
COC(=O)c1cc(NS(=O)(=O)c2cccs2)cc(NS(=O)(=O)c2cccs2)c1	x	0.9	2.6	x	x	x
O=c1[nH]c2cc3c(cc2cc1CN(Cc1ccccc1)Cc1nnnn1Cc1ccco1)OCCO3	-8.7	51.9*	1.1	x	x	20.5
COc1ccccc1OS(=O)(=O)c1ccc(NC(C)=O)cc1	-9.4	-2.1	-0.9	13.7	0.0	x
CCOC(=O)c1c(-c2ccc(C)o2)csc1NC(=S)NC(=O)c1ccccc1Br	-27.8	54.5*	-12.0	-0.3	-3.9	0.7
Cc1ccc(CS(=O)(=O)Cc2ccc(C(=O)NCc3ccccn3)o2)cc1	-10.2	33.7*	-1.0	2.0	0.8	7.9
COC(=O)/C=C(\C)N=Nc1c(O)[nH]c2ccccc12	0.9	-2.1	2.6	-11.4	0.4	x
COc1ccc(Cn2c(=N)c(C(=O)NCC3CCCO3)cc3c(=O)n4ccccc4nc32)cc1 (stereo not drawn)	x	-5.7	-2.6	6.1	-1.7	x
COc1ccc(N2C(=O)CC(NC3CCCCNC3=O)C2=O)cc1 (stereo not drawn)	2.0	27.9*	3.8	-4.8	-0.9	4.9
COCCCNC(=O)C[C@H]1C[C@@]2(C(=O)OC)C(=C[C@H](C(C)C)O[C@@H]2C2CC2)N(Cc2cccc3ccccc23)C1=O	x	-1.6	3.2	x	x	x
COCCNC(=O)C(c1ccc(O)cc1)N(C(=O)CCC(=O)Nc1nccs1)c1cccc(C)c1 (stereo not drawn)	-4.2	0.8	-1.4	5.6	-4.9	x
CNc1ncc(C(=O)C(C)(C)C)s1	-10.9	-0.9	-3.7	2.6	-1.9	x
O=C(NC1CCCCC1)C(c1cccc2ccccc12)n1c(=O)c(-c2ccco2)nc2ccccc21 (stereo not drawn)	x	29.4*	-7.9	x	x	19.1
CCCCc1sc(-c2c(C#N)c(N)nc3c2CCCCC3)cc1[N+](=O)[O-]	-2.2	-1.2	-10.4	5.0	-0.8	x
COC(=O)C1=C(C)NC2=C(C(=O)c3ccccc32)C1c1cccc(OC)c1 (stereo not drawn)	-5.5	3.1	3.8	-1.9	-5.4	x
COc1ccc(-n2c(SCC(=O)Nc3ccccc3OC)nc(O)c(Cc3ccccc3)c2=O)cc1	x	30.4*	1.6	-3.5	-0.7	22.4*
CC(=O)Nc1ccc(-c2csc(NNC(=O)c3ccccc3)n2)cc1	-6.3	25.8*	9.1	-9.6	-4.8	0.2
COc1ccc(N=c2ssnc2Cl)cc1	-11.6	x	x	8.3	3.2	x
O=S(=O)(c1ccccc1)c1nc(-c2ccco2)oc1NCc1cccnc1	5.6	32.4*	6.6	-8.0	-2.1	4.3
C=CCSC1=C(C#N)C(c2ccc(OCC)cc2)CC(=O)N1 (stereo not drawn)	-7.9	28.8*	-5.3	3.0	-4.0	11.5
CCN1C(=O)CC(N2CCN(c3ccc(OC)cc3)CC2)C1=O (stereo not drawn)	-3.4	-1.9	9.4	4.4	-1.4	x
O=C1S/C(=C\C=C\c2ccco2)C(=O)N1c1ccc(O)cc1	8.6	31.4*	0.7	24.5	-8.8	3.8
O=C(O)CCCn1cc(NC(=O)COc2ccc(F)cc2)cn1	x	1.7	0.5	2.0	-1.6	x
SMILES	RBBP9 inh	PRMT1 FP inh	SIAE primary	GSTO1 inh	PAD4 FP inh	PRMT1 confirm
C=CCNC1=C(Cl)C(=O)N(Cc2ccccc2)C1=O	x	-0.2	6.6	25.4	1.1	x
Cc1cccc(NC(=S)NC(=O)/C=C/c2ccco2)c1	-2.1	35.5*	4.8	8.4	-10.5	11.4
CCSc1nc(=S)cc(C)[nH]1	3.9	69.2*	-3.2	0.0	-7.6	41.2*
O=C(O)C(Cc1ccccc1)N1C(=O)/C(=C/C=C/c2ccco2)SC1=S (stereo not drawn)	4.6	61.0*	11.2	x	x	33.6*
O=C(CNC(=O)c1ccccc1)NCC(=O)OCC(=O)c1ccc([N+](=O)[O-])cc1	1.9	35.5*	-6.0	12.6	-3.3	48.6*
Cc1ccc(Cl)cc1N1C(=O)CC(Sc2ncccn2)C1=O (stereo not drawn)	x	31.8*	8.8	-3.3	-1.0	-0.4
O=C(CSC1=NNC(c2ccccn2)S1)Nc1cccc(Cl)c1 (stereo not drawn)	-14.3	61.0*	-1.2	-9.2	-0.8	40.9*
CCOC(=O)CSC(=S)NC(=O)c1ccc(OC)cc1	-9.1	27.3*	-3.7	1.6	5.3	99.8*
Cc1cccc(N2C(=O)C=CC2=O)c1	x	70.9*	2.1	x	x	87.6*
CC1CN(CC(=O)N2CCc3[nH]c4ccccc4c3C2)CC(C)O1 (stereo not drawn)	-9.3	2.9	3.0	-0.6	-19.1	x
CC(=O)Nc1ccc2c(c1)Cc1cc(N3C(=O)C=CC3=O)ccc1-2	x	91.2*	-13.9	x	x	95.0*
CC(=O)Nc1ccc(SCCCC(=O)c2ccccc2)cc1	x	35.4*	0.7	7.3	3.9	39.1*
Cc1ccc2ccccc2[n+]1CCCS(=O)(=O)[O-]	7.6	2.1	2.0	-0.9	1.9	x
O=C(CC(=O)c1cc(Cl)ccc1O)c1ccccc1	-7.3	-0.4	0.7	-8.4	3.6	x
CC(C)(C)NC(=O)C(c1ccccc1)n1c(=O)c(-c2ccco2)nc2ccccc21 (stereo not drawn)	x	26.1*	2.3	x	x	16.1
CCCCc1c(O)nc(SCC(=O)Nc2cccc3ccccc23)n(-c2ccccc2OC)c1=O	x	42.0*	-5.5	-1.3	-2.9	23.4*
CNc1ccc(Br)cc(C(=O)/C=C/c2cccc(OC)c2OC)c1=O	5.0	29.9*	12.0	31.7	-2.9	17.8
CC(OC(=O)c1cccn1C)C(=O)Nc1ccc2c(c1)OCO2 (stereo not drawn)	0.9	2.8	-1.1	5.3	-3.9	x
Cc1ccc2sc(C)[n+](CCO)c2c1	-5.5	58.4*	-2.6	0.2	9.0	33.2*
O=C(C1CCC(C(=O)N2CCc3ccccc32)CC1)N1CCc2ccccc21 (stereo not drawn)	4.3	0.7	-0.1	2.6	1.3	x
COc1ccc2cc(C(=O)N3CCc4ccccc43)[nH]c2c1	x	0.6	3.2	9.6	-0.6	x
COc1ccc([C@H]2CC(=O)C=C(c3c(OC)cccc3OC)C2)cc1	x	0.7	-15.5	x	-7.5	x
CNc1ccc(Br)cc(C(=O)/C=C/c2cccc(Cl)c2Cl)c1=O	-5.4	25.4*	14.1	x	x	12.7
O=C(O)CCN1C(=O)/C(=C/c2ccc(-c3nc4ccccc4s3)o2)SC1=S	-8.3	69.2*	-10.1	-4.5	0.0	23.3*
C=CCN1C(=O)CSc2ccc(C(=O)NCCC3=CCCCC3)cc21	-2.5	-0.9	6.8	5.9	0.3	x
CCc1ccc2nc(N(CCN(C)C)C(=O)c3ccc4ncsc4c3)sc2c1	x	42.6*	-2.9	-0.4	11.2	2.8
O=C1CC(Sc2ncccn2)C(=O)N1c1ccccc1C(F)(F)F (stereo not drawn)	2.0	51.1*	-4.2	12.7	1.6	5.5
CCCC(C)C(=O)N(Cc1ccccc1)c1ccccn1 (stereo not drawn)	-2.1	1.6	-0.3	4.8	-3.6	x
COCCNC(=S)c1ccc(Br)cc1	-1.6	35.9*	4.5	7.0	1.7	8.1
